According to ChEMBL document CHEMBL1150059, “Antifungal activity of meridine, a natural product from the marine sponge Corticium sp” (J Nat Prod, 1992):
Values after ≈ are worked out from the molar mass of the structure shown. Values belong to the compound of their own block, whether it stands above or below them. Active and inactive are the calls of the source. No cut-off for these calls is given here.

Tests used:
Candida albicans [1] = assay: Antifungal activity against Candida albicans 44506 assessed as inhibition of U-14C-leucine incorporation into TCA precipitable material after 1 hr; assay type: functional, organism-based; conditions: Candida albicans, 44506, 1 h
Outline: (§1)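 Candida grown overnight in YNBG to mid-log phase, washed with saline, and resuspended in YNB lacking the precursor under study. Compound preincubated 30 min at 37°. 14C-labelled acetate, adenine, glucose or leucine (per line) then added, with incorporation followed 60 min (linear). Stopped with ice-cold TCA, 5% final. IC50 is the concentration giving 50% inhibition versus control.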

Candida albicans [2] = assay: Antifungal activity against Candida albicans 44506 assessed as inhibition of U-14C-adenine incorporation into TCA precipitable material after 1 hr; assay type: functional, organism-based; conditions: Candida albicans, 44506, 1 h; outline: as §1
Candida albicans [3] = assay: Antifungal activity against Candida albicans 44506 assessed as inhibition of U-14C-acetate incorporation into TCA precipitable material after 1 hr; assay type: functional, organism-based; conditions: Candida albicans, 44506, 1 h; outline: as §1
Candida albicans [4] = assay: Antifungal activity against Candida albicans 44506 assessed as inhibition of U-14C-glucose incorporation into TCA precipitable material after 1 hr; assay type: functional, organism-based; conditions: Candida albicans, 44506, 1 h; outline: as §1
Candida albicans [5] = assay: Antifungal activity against Candida albicans 44506 in Sabouraud dextrose broth after 18 to 24 hrs by twofold broth dilution method; assay type: functional
Outline: (§2)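 Inoculum 10^3 cells/ml, incubated 18–24 h at 37°. MIC read visually as the lowest concentration with complete growth inhibition. Average of triplicates.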

Candida albicans [6] = assay: Antifungal activity against Candida albicans 44506 in RPMI-1640 medium after 18 to 24 hrs by twofold broth dilution method; assay type: functional
Outline: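 Twofold broth microdilution in RPMI-1640 (pH 7.2, unbuffered), inoculum 10^3 cells/ml. Incubated 18–24 h at 37° under 5% CO2. MIC read visually as the lowest concentration giving complete growth inhibition. Average of triplicates.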

Candida albicans [7] = assay: Antifungal activity against Candida albicans 44506 in YNBG medium of pH 5.4 after 7 days by agar dilution method; assay type: functional; conditions: Candida albicans, 44506, 168 h
Sporothrix schenckii = assay: Antifungal activity against Sporothrix schenckii 14284 after 18 to 24 hrs by twofold broth dilution method; assay type: functional
Candida albicans [8] = assay: Antifungal activity against Candida albicans 44506 in YNBG medium after 7 days in pH 6 buffer by agar dilution method; assay type: functional; conditions: Candida albicans, 44506, 168 h
Candida albicans [9] = assay: Antifungal activity against Candida albicans 44506 in RPMI-1640 medium after 7 days in pH 5 buffer by agar dilution method; assay type: functional; conditions: Candida albicans, 44506, 168 h
Cryptococcus neoformans [10] = assay: Antifungal activity against Cryptococcus neoformans 32045 after 48 hrs by twofold broth dilution method; assay type: functional; conditions: Cryptococcus neoformans, 32045, 48 h
Outline: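 Broth microdilution with twofold compound dilutions and an inoculum of 10^3 cells/ml. Incubated 48 h at 37°. MIC is the visually read lowest concentration completely inhibiting growth. Triplicate average.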

Candida albicans [11] = assay: Antifungal activity against Candida albicans 44506 in RPMI-1640 medium after 7 days in pH 8 buffer by agar dilution method; assay type: functional; conditions: Candida albicans, 44506, 168 h
Candida albicans [12] = assay: Antifungal activity against Candida albicans 44506 in RPMI-1640 medium after 24 to 48 hrs; assay type: functional
Outline: (§3)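 MFC taken from the broth MIC plates: wells resuspended, and 1 µl streaked onto Sabouraud dextrose agar (Candida) or Emmon's SDA (Cryptococcus). Scored after 24–48 h at 37°. MFC is the lowest concentration killing 99% of the inoculum. Average of triplicates.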

Candida albicans [13] = assay: Antifungal activity against Candida albicans 44506 in YNBG medium after 7 days in pH 4 buffer by agar dilution method; assay type: functional; conditions: Candida albicans, 44506, 168 h
Candida albicans [14] = assay: Antifungal activity against Candida albicans 44506 in YNBG medium after 7 days in pH 8 buffer by agar dilution method; assay type: functional; conditions: Candida albicans, 44506, 168 h
Candida albicans [15] = assay: Antifungal activity against Candida albicans 44506 in RPMI-1640 medium after 7 days in pH 7 buffer by agar dilution method; assay type: functional; conditions: Candida albicans, 44506, 168 h
Candida albicans [16] = assay: Antifungal activity against Candida albicans 44506 in RPMI-1640 medium of pH 7.2 after 7 days by agar dilution method; assay type: functional; conditions: Candida albicans, 44506, 168 h
Nannizzia gypsea = assay: Antifungal activity against Microsporum gypseum 42960 after 18 to 24 hrs by twofold broth dilution method; assay type: functional
[17] = test system: Trichophyton mentagrophytes; assay: Antifungal activity against Trichophyton mentagrophytes 9533 after 18 to 24 hrs by twofold broth dilution method; assay type: functional
[18] = test system: Scopulariopsis brevicaulis; assay: Antifungal activity against Scopulariopsis brevicaulis 36840 after 18 to 24 hrs by twofold broth dilution method; assay type: functional
Trichosporon beigelii = assay: Antifungal activity against Trichosporon beigelii 28592 after 18 to 24 hrs by twofold broth dilution method; assay type: functional
Candida albicans [19] = assay: Antifungal activity against Candida albicans 44506 in YNBG medium after 18 to 24 hrs by twofold broth dilution method; assay type: functional; outline: as §2
Bacillus subtilis = assay: Antibacterial activity against Bacillus subtilis 6633 after 18 to 24 hrs by twofold broth dilution method; assay type: functional
Outline: (§4)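 Twofold serial dilutions in Mueller-Hinton broth supplemented with Mg2+ and Ca2+. Inoculum 10^3 cells/ml, with cell density counted by hemocytometer. Incubated 18–24 h at 37°. MIC is the lowest concentration giving complete visual inhibition of growth. Triplicate determinations, reported as the average.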

Pseudomonas aeruginosa = assay: Antibacterial activity against Pseudomonas aeruginosa 27853 after 18 to 24 hrs by twofold broth dilution method; assay type: functional, organism-based; outline: as §4
Candida albicans [20] = assay: Antifungal activity against Candida albicans 44506 in YNBG medium after 7 days in pH 5 buffer by agar dilution method; assay type: functional; conditions: Candida albicans, 44506, 168 h
Escherichia coli = assay: Antibacterial activity against Escherichia coli HBOI 001 after 18 to 24 hrs by twofold broth dilution method; assay type: functional, organism-based; outline: as §4
Candida albicans [21] = assay: Antifungal activity against Candida albicans 44506 in RPMI-1640 medium after 7 days in pH 6 buffer by agar dilution method; assay type: functional; conditions: Candida albicans, 44506, 168 h
Epidermophyton floccosum = assay: Antifungal activity against Epidermophyton floccosum 25066 after 18 to 24 hrs by twofold broth dilution method; assay type: functional
Candida albicans [22] = assay: Antifungal activity against Candida albicans 44506 in Sabouraud dextrose broth after 24 to 48 hrs; assay type: functional; outline: as §3
Candida albicans [23] = assay: Antifungal activity against Candida albicans 44506 in YNBG medium after 7 days in pH 7 buffer by agar dilution method; assay type: functional; conditions: Candida albicans, 44506, 168 h
Cryptococcus neoformans [24] = assay: Antifungal activity against Cryptococcus neoformans 32045 after 24 to 48 hrs; assay type: functional; outline: as §3
Candida albicans [25] = assay: Antifungal activity against Candida albicans 44506 in RPMI-1640 medium after 7 days in pH 4 buffer by agar dilution method; assay type: functional; conditions: Candida albicans, 44506, 168 h

SMILES: CN(CC[C@H](N)CC(=O)N[C@H]1C=C[C@H](n2ccc(N)nc2=O)O[C@@H]1C(=O)O)C(=N)N [BLASTICIDIN_S]
IC50 (Candida albicans [1]): 6 µg/mL (≈ 14.2 µM)
IC50 (Candida albicans [2]): > 100 µg/mL
IC50 (Candida albicans [3]): > 100 µg/mL
IC50 (Candida albicans [4]): > 100 µg/mL

IC50 (Candida albicans [1]): > 100 µg/mL
IC50 (Candida albicans [2]): 6 µg/mL (≈ 46.5 µM)
IC50 (Candida albicans [3]): > 100 µg/mL
IC50 (Candida albicans [4]): > 100 µg/mL
SMILES: Nc1nc(=O)[nH]cc1F [FLUCYTOSINE]

SMILES: CC(=O)N1CCN(c2ccc(OCC3COC(Cn4ccnc4)(c4ccc(Cl)cc4Cl)O3)cc2)CC1 (centres undefined) [KETOCONAZOLE]
MIC (Candida albicans [5]): 0.062 µg/mL (≈ 0.117 µM)
MIC (Candida albicans [6]): 0.008 µg/mL (≈ 0.0151 µM)

SMILES: O=C1c2nccc(O)c2-c2nc3ccccc3c3ccnc1c23 [MERIDINE]
MIC (Candida albicans [7]): 2.5 µg/mL (≈ 8.35 µM)
IC50 (Candida albicans [1]): 50 µg/mL (≈ 167 µM)
MIC (Sporothrix schenckii): > 25 µg/mL
MIC (Candida albicans [8]): 1.2 µg/mL (≈ 4.01 µM)
IC50 (Candida albicans [2]): 1 µg/mL (≈ 3.34 µM)
MIC (Candida albicans [9]): 0.62 µg/mL (≈ 2.07 µM)
MIC (Cryptococcus neoformans [10]): 0.8 µg/mL (≈ 2.67 µM)
MIC (Candida albicans [11]): 0.31 µg/mL (≈ 1.04 µM)
MFC (Candida albicans [12]): 0.2 µg/mL (≈ 0.668 µM)
MIC (Candida albicans [13]): 2.5 µg/mL (≈ 8.35 µM)
MIC (Candida albicans [14]): 1.2 µg/mL (≈ 4.01 µM)
IC50 (Candida albicans [3]): > 100 µg/mL
MIC (Candida albicans [15]): 0.31 µg/mL (≈ 1.04 µM)
MIC (Candida albicans [16]): 0.31 µg/mL (≈ 1.04 µM)
MIC (Candida albicans [5]): 3.1 µg/mL (≈ 10.4 µM)
MIC (Nannizzia gypsea): 25 µg/mL (≈ 83.5 µM)
MIC [17]: 6.2 µg/mL (≈ 20.7 µM)
MIC [18]: > 25 µg/mL
MIC (Trichosporon beigelii): > 25 µg/mL
MIC (Candida albicans [19]): 2.5 µg/mL (≈ 8.35 µM)
MIC (Bacillus subtilis): 3.1 µg/mL (≈ 10.4 µM)
Activity (Pseudomonas aeruginosa): inactive
MIC (Candida albicans [20]): 2.5 µg/mL (≈ 8.35 µM)
Activity (Escherichia coli): inactive
MIC (Candida albicans [21]): 0.31 µg/mL (≈ 1.04 µM)
MIC (Epidermophyton floccosum): 1.6 µg/mL (≈ 5.35 µM)
MFC (Candida albicans [22]): 3.1 µg/mL (≈ 10.4 µM)
IC50 (Candida albicans [4]): > 100 µg/mL
MIC (Candida albicans [23]): 1.2 µg/mL (≈ 4.01 µM)
MFC (Cryptococcus neoformans [24]): 6.2 µg/mL (≈ 20.7 µM)
MIC (Candida albicans [25]): 0.62 µg/mL (≈ 2.07 µM)
MIC (Candida albicans [6]): 0.2 µg/mL (≈ 0.668 µM)

SMILES: Clc1ccc(COC(Cn2ccnc2)c2ccc(Cl)cc2Cl)c(Cl)c1 (centres undefined) [MICONAZOLE]
MIC (Candida albicans [5]): 25 µg/mL (≈ 60.1 µM)
MIC (Candida albicans [6]): 0.03 µg/mL (≈ 0.0721 µM)
